Compound activity from PubChem.
Most compounds without a hit are left out; they make up all but 1.5% or so of the library.
CXCR6 block = inhibitors of human CXCR6 receptor | O00574 | CHO-K1 PathHunter CXCR6 beta-arrestin, luminescence | inhibition, % at 20 µM | 360,000 tested, 0.36% active | AID 602244; in the data active means inhibition above about 34%, passing the limit was not always enough;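 further: antagonist mode with CXCL16 agonist at 10 nM final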
APJ antag = APJ receptor antagonism; P35414; CHO-K1 APJ beta-arrestin complementation, luminescence; inhibition, % at 20 µM; 330,000 tested, 0.32% active; AID 2521;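 active means inhibition above about 40% at 20 µM, limit read from the data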;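 further: cells challenged with 10 nM apelin-13 agonist together with compound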
Target sequence (P35414 whole entry, looked up): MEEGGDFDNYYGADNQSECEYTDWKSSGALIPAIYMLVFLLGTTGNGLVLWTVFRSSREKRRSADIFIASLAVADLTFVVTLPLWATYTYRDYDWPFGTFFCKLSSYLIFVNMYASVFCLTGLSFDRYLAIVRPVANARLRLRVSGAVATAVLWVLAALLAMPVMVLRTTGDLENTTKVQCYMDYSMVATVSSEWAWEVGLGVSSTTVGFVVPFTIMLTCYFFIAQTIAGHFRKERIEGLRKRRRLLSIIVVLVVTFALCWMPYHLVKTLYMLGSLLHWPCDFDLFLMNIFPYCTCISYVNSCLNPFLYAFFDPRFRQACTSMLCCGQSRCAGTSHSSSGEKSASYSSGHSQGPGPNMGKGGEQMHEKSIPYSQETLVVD
APJ ag = activates the human apelin receptor APJ; AID 2520; P35414; 330,000 tested, 0.11% active; CHO-K1 APJ PathHunter beta-arrestin, luminescence; 0% DMSO wells, 100% apelin; activation, % at 20 µM;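 active means activation more than six SD over the plate average, tested at 20 µM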
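system = engineered CHO-K1 APJ arrestin reporter cells | input = 1000 cells per well | timing = overnight seeding, 90 min compound at 25 °C, 1 h detection | measured by = enzyme-fragment complementation luminescence | read-out = beta-arrestin recruitment to APJ as agonist activity, luminescent signal | control set = negative DMSO alone, positive Apelin-13 at 10 nM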
EBI2 antag = antagonists of human EBI2 receptor. P32249. EBI2 beta-arrestin recruitment, luminescence, 7a,25-OHC stimulated. inhibition, % at 5 µM. 360,000 tested, 0.81% active. AID 651636; in the data active means inhibition above about 38%;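 further: enzyme fragment complementation signal reports receptor beta-arrestin coupling in cells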
CCR6 antagonist = blocks CCL20-driven beta-arrestin recruitment at human CCR6; inhibition, % at 20 µM; CHO-K1 CCR6 PathHunter beta-arrestin, luminescence, CCL20-stimulated; 340,000 tested, 0.49% active; AID 493098; P51684;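 active means compounds whose inhibition of the agonist-driven luminescence signal at 20 µM reaches about 50%, limit read from the data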;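 further: cells stimulated with CCL20 at 14 nM final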
CXCR6 antag conf = confirmation of human CXCR6 receptor antagonists; shares compounds with CXCR6 block; CHO-K1 CXCR6 PathHunter beta-arrestin, luminescence; inhibition, % at 20 µM; 700 tested, 65% active; AID 602409;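 active means mean inhibition over four retests above 40%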;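 further: receptor stimulated with 10 nM CXCL16 agonist; beta-galactosidase fragment complementation upon beta-arrestin recruitment to receptor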
EBI2 antag conf = EBI2 (human) antagonism, single concentration confirmation. EBI2 beta-arrestin luminescence, 7a,25-OHC antagonism. shares compounds with EBI2 antag. 2,400 tested, 29% active. inhibition, % at 5 µM;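 active means inhibition of at least 50%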
EBI2 ag = EBI2 agonism counter-screen. shares compounds with EBI2 antag. activation, % at 5 µM. 2,400 tested, under 10 active. AID 652000. EBI2-expressing cells, agonist mode, luminescence, 60 min; 0% vehicle, 100% 7α,25-dihydroxycholesterol control;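 active means activation of at least 50%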
bGal cs = counter-screen for EBI2 antagonists: E. coli beta-galactosidase inhibition | shares compounds with EBI2 antag | purified beta-galactosidase, luminescent Galacton Star, 15 min | inhibition, % at 5 µM | 2,400 tested, 1% active;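 active means replicate-average signal at least 3 plate SD below neutral wells, shown as high inhibition, flagging enzyme-inhibiting false positives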;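 further: higher means stronger loss of beta-gal luminescence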
Large screens that a line does not name were inactive (follow-up assays come after a bar, where shown).

Cc1c(C(c2ccc(C(=O)O)cc2)c2c(C)n(C)n(-c3ccccc3)c2=O)c(=O)n(-c2ccccc2)n1C	none
CCOc1ccc(OCC(O)CN2CCN(S(=O)(=O)c3cccc(C(F)(F)F)c3)CC2)cc1 (stereo unspecified)	EBI2 antag 77.5 (no result: APJ antag, APJ ag) | EBI2 antag conf inactive | EBI2 ag inactive | bGal cs inactive
CS(=O)(=O)c1ccc(C(=O)OCC(=O)N2CCN(CCC3CCCCC3)CC2)cc1[N+](=O)[O-]	CXCR6 block 54, EBI2 antag 48 (no result: APJ antag, APJ ag, CCR6 antagonist) | CXCR6 antag conf 71 | EBI2 antag conf 54 | EBI2 ag inactive | bGal cs inactive
Cc1ccc(CNC(=O)C2CCN(S(=O)(=O)c3cccnc3)CC2)cc1	EBI2 antag 52 | EBI2 antag conf inactive | EBI2 ag inactive | bGal cs inactive
CC(=O)Nc1ccc(Sc2ccc([N+](=O)[O-])o2)cc1	CXCR6 block 52, CCR6 antagonist 57 (no result: APJ antag, APJ ag) | CXCR6 antag conf 60
O=C(/C=C/c1cccc(F)c1)N1CCN(c2ccccn2)CC1	EBI2 antag 76.9 | EBI2 antag conf 61.3 | EBI2 ag inactive | bGal cs inactive
O=C(Nc1cccc(-c2nnc(-c3ccco3)o2)c1)C(c1ccccc1)c1ccccc1	EBI2 antag 77 | EBI2 antag conf inactive | EBI2 ag inactive | bGal cs inactive
Cc1ccc(CNC(=O)c2ccc(N(C)S(=O)(=O)c3ccccc3)cc2)cc1	EBI2 antag 83 | EBI2 antag conf inactive | EBI2 ag inactive | bGal cs inactive
Cc1ccc(C)c(NCC(=O)NNC(=S)Nc2ccccc2)c1	none
CN(Cc1ccccc1C#N)S(=O)(=O)c1cccs1	none
CC1CCN(C(=O)c2ccc3ccccc3c2)CC1	EBI2 antag 46.3 | EBI2 antag conf inactive | EBI2 ag inactive | bGal cs inactive
COc1cc(OC)cc(C2=Cc3ccccc3C(CC(C)=O)N2c2ccc(C#CC3(N)CCCCC3)cc2)c1 (stereo unspecified)	none (no result: APJ antag, APJ ag, CCR6 antagonist)
Brc1ccc([C@H]2C=C[C@H]3CCCN4CC[C@H]2[C@@H]3[C@]42CO2)cc1	none (no result: APJ antag, APJ ag, CCR6 antagonist)
O=C1C=C(N2CCOCC2)CCC1	none
CC(=O)NC(=S)NNC(=O)CCc1ccccc1	none
Cc1ccc(CNC(=O)c2ccc(S(=O)(=O)N3CCCCCC3)cc2)cc1	EBI2 antag 71.7 (no result: APJ antag, APJ ag, CCR6 antagonist) | EBI2 antag conf inactive | EBI2 ag inactive | bGal cs inactive
O=C(c1ccc2ccccc2c1)N1CCN(c2ccccc2)CC1	EBI2 antag 82.8 | EBI2 antag conf 67.9 | EBI2 ag inactive | bGal cs inactive
Nc1c(Cl)ncnc1N/N=C/c1ccc2ccccc2n1	CXCR6 block 53, EBI2 antag 62, CCR6 antagonist 84 (no result: APJ antag, APJ ag) | EBI2 antag conf 84 | EBI2 ag inactive | bGal cs inactive
CN(c1ccc([N+](=O)[O-])cc1C(=O)Nc1ccccc1)C1CCCCC1	EBI2 antag 41 | EBI2 antag conf inactive | EBI2 ag inactive | bGal cs inactive
CC(=O)NC(c1cccc([N+](=O)[O-])c1)c1c(OC(C)=O)ccc2ccccc12 (stereo unspecified)	none
CCOc1cc(N2CCOCC2)c(OCC)cc1NC(=O)COC(=O)c1cccc2ccccc12	EBI2 antag 55 | EBI2 antag conf inactive | EBI2 ag inactive | bGal cs inactive
Cc1cc2cc(CNC(=O)c3ccc(S(=O)(=O)N4CCCCC4)cc3)ccc2[nH]1	EBI2 antag 47.1 | EBI2 antag conf inactive | EBI2 ag inactive | bGal cs inactive
O=C(NCc1ccc(F)cc1)C1CCCN(C(=O)Nc2ccc(F)cc2)C1 (stereo unspecified)	EBI2 antag 51.5 | EBI2 antag conf inactive | EBI2 ag inactive | bGal cs inactive
Cc1ccccc1N(CC(=O)NC1CCCC1)C(=O)C1(C)CC(=O)N=C2C=CC=CN21 (stereo unspecified)	none
Nc1[nH]c(C(=O)c2ccccc2)c(-c2ccccc2C(F)(F)F)c1C(=O)c1cccs1	EBI2 antag 45 (no result: APJ antag, APJ ag, CCR6 antagonist) | EBI2 antag conf inactive | EBI2 ag inactive | bGal cs inactive
COc1ccc(Nc2nc(OC)nc(OC)n2)cc1	none
Cc1onc(-c2c(Cl)cccc2Cl)c1C(=O)N1C(C)CCCC1C (stereo unspecified)	none
O=[N+]([O-])c1cc2ncccc2c2ncccc12	none (no result: APJ antag, APJ ag, CCR6 antagonist)
CCC1NC(=O)c2cc3ccccc3cc2-n2c1nc1cc(C)cc(C)c1c2=O (stereo unspecified)	CXCR6 block 60, EBI2 antag 86 (no result: APJ antag, APJ ag, CCR6 antagonist) | CXCR6 antag conf inactive | EBI2 antag conf 69 | EBI2 ag inactive | bGal cs inactive
COc1ccc(CCNC(=O)C2CCCN2C(=O)Nc2ccc(F)cc2)cc1OC (stereo unspecified)	none
c1ccc2oc(-c3ccc(Nc4nc(N5CCOCC5)nc(N5CCOCC5)n4)cc3)nc2c1	none (no result: APJ antag, APJ ag)
CN(c1ccc(C(=O)Nc2ccc(Cl)cn2)cc1)S(=O)(=O)c1ccccc1	EBI2 antag 50 | EBI2 antag conf 56 | EBI2 ag inactive | bGal cs inactive
CCOc1cccc(-c2nn(-c3ccccc3)cc2/C=C(/C#N)C(=O)NCCCn2ccnc2)c1	EBI2 antag 40 | EBI2 antag conf inactive | EBI2 ag inactive | bGal cs inactive
CCN(C(=O)c1cc2cc3ccc(C)cc3nc2o1)c1ccc(OC)cc1	EBI2 antag 42 | EBI2 antag conf 51 | EBI2 ag inactive | bGal cs inactive
O=C(c1ccco1)N1CCN(c2nc(C(F)(F)F)nc3c2nnn3Cc2ccccc2)CC1	EBI2 antag 48.0 | EBI2 antag conf inactive | EBI2 ag inactive | bGal cs inactive
Cc1nc(N/N=C/c2ccc(O)cc2)c2cnn(-c3ccccc3)c2n1	EBI2 antag 52.8 | EBI2 antag conf inactive | EBI2 ag inactive | bGal cs inactive
O=c1c2cc(Br)ccc2[nH]c(=S)n1Cc1ccccc1	none
NC(=S)N/N=C/c1ccccc1	none
CCOC(=O)c1sc2nc(SCC(=O)N(CC)CC)n(CCCN3CCCC3=O)c(=O)c2c1C	none
CC(NC(=O)CNC(=O)c1ccc2c(c1)OCO2)c1ccc(S(N)(=O)=O)cc1 (stereo unspecified)	none
